This note sets out measurements from PubChem BioAssay AID493019 (Circadian Research, Kay Laboratory, University of …, 2011).

A short description of assay [1]: circadian period lengthening and CKI inhibition, late-stage follow-up, mechanism study for circadian clock modulator project, cell-based, U2OS Bmal1-dLuc, CKIdelta, CKIalpha, ERK2, CDK7 (AID 493019). As to conditions: U2OS Bmal1-dLuc circadian period lengthening, luminescence; for EC (10 h period change): measured here: 10 h period lengthening; for EC (15 h period change): measured here: 15 h period lengthening. In a few lines:
(§1)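 Material – U2OS osteosarcoma cells carrying Bmal1-dLuc reporter, plus in vitro kinases · Times – circadian recording 5 days, kinase reaction 3 h at 30 °C · Signal – luciferase luminescence every 100 min, Kinase-Glo residual-ATP luminescence for kinases · Measure – doses lengthening fitted rhythm period 5, 10, 15 h, kinase IC50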

Assay [2] deals with Casein kinase I isoform alpha (Homo sapiens) (UniProt P48729). The assay is described as above. The settings on record: U2OS Bmal1-dLuc circadian period lengthening, luminescence; for IC50: measured here: CKIalpha in vitro kinase. Summed up: as §1
In assay [3] the target is Casein kinase I isoform delta (Homo sapiens) (UniProt P48730). Described as above. The settings on record: U2OS Bmal1-dLuc circadian period lengthening, luminescence; for IC50: measured here: CKIdelta in vitro kinase. In a few lines: as §1
The target of assay [4] is Cyclin-dependent kinase 7 (Homo sapiens) (UniProt P50613). Described as above. As to conditions: U2OS Bmal1-dLuc circadian period lengthening, luminescence; measured here: CDK7 in vitro kinase. Summed up:
as §1

Assay [5] deals with Mitogen-activated protein kinase 1 (Homo sapiens) (UniProt P28482). Described as above. As to conditions: U2OS Bmal1-dLuc circadian period lengthening, luminescence; measured here: ERK2 in vitro kinase. Summed up: as §1
The test system of assay [6] is U2OS Bmal1-dLuc circadian period lengthening, luminescence. The description is as above. In a few lines:
as §1

As usually defined, the IC50 is the midpoint of a concentration-inhibition curve. Regarding `CC(C)n1cnc2c(NCc3ccccc3)ncnc21`, the EC (10 h period change) in assay [1] was found to be 17 µM. The same molecule came in with an EC (15 h period change) in assay [1] of 38 µM. Further, the 50% inhibitory concentration (IC50) was 23 µM in assay [2], 21 µM in assay [3], 29 µM in assay [4] and 160 µM in assay [5]. Also, the EC (5 h period change) in assay [6] is 4400 nM.

As a reminder, the EC50 is the concentration needed to bring the measured effect to its halfway point. A high value points to lower potency in that assay. In turn, `CC(C)n1cnc2c(NCc3cccc(C(F)(F)F)c3)ncnc21` returned an EC (10 h period change) in assay [1] of 5.7 µM. Further, the EC (15 h period change) in assay [1] stood at 13 µM. In addition, the EC50 in assay [2] (measured here: CKIalpha cell PER1 degradation) stood at 9.2 µM; in assay [3] (measured here: CKIdelta cell PER1 degradation), 9.7 µM. Further, the half-maximal inhibitory concentration (IC50) in assay [2] was 5.6 µM; in assay [3] it was 8.8 µM; in assay [4], 29 µM; in assay [5], 52 µM. Further, the EC (5 h period change) in assay [6] was 1500 nM.
